This note sets out measurements from ChEMBL document CHEMBL1154852, “Design, synthesis and pharmacological screening of potential anticonvulsant agents using hybrid approach” (Eur J Med Chem, 2010).

The subject of data set [1] is Mus musculus. The data set is described as follows: Anticonvulsant activity in Swiss albino mouse assessed as reduction of supramaximal electroshock-induced hind limb tonic extension response at 10 mg/kg, ip administered 30 mins before SME challenge measured after 1 hr. The data set is classed as functional, Hindlimb. As to conditions: route intraperitoneal. An outline of the steps: (§1)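 Swiss albino mice of either sex, 30–35 g, n=6 per group, dosed 10 or 30 mg/kg i.p.; diazepam 5 mg/kg as standard. After 1 h, electroshock 42 mA for 0.2 s via ear electrodes. Readout: duration of hind limb extension phase (sec). Mean ± SEM; one-way ANOVA with Student–Newman–Keuls test.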
On the technique in general: Protection in the maximal electroshock model is a classic sign of anticonvulsant action.

Data set [2] deals with Mus musculus. Briefly: Anticonvulsant activity in Swiss albino mouse assessed as reduction of supramaximal electroshock-induced hind limb tonic extension response at 30 mg/kg, ip administered 30 mins before SME challenge measured after 1 hr. The data set is classed as functional, Hindlimb. Conditions: route intraperitoneal. An outline of the steps:
as §1

Data set [3] has as its system Mus musculus. Briefly: Anticonvulsant activity in Swiss albino mouse assessed as inhibition of isoniazide hydrazone-induced seizure at 10 mg/kg, ip administered 30 mins before isoniazide hydrazone challenge measured after 1 hr. The data set is classed as functional. As to conditions: route intraperitoneal. The procedure, abridged:
(§2)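 Swiss albino mice, 30–35 g, given test drug 10 or 30 mg/kg i.p.; INH 250 mg/kg i.p. injected 30 min later. Animals showing excitement, myoclonic jerks, clonic and maximal seizures grouped, n=6. Readout: reduction of seizure duration (sec). Reference standard diazepam. Mean ± SEM; one-way ANOVA with Student–Newman–Keuls test.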

In data set [4] the test system is Mus musculus. The data set is described as follows: Anticonvulsant activity in Swiss albino mouse assessed as inhibition of isoniazide hydrazone-induced seizure at 30 mg/kg, ip administered 30 mins before isoniazide hydrazone challenge measured after 1 hr. As to conditions: route intraperitoneal. The data set is classed as functional. The procedure, abridged:
as §2

In data set [5] the test system is Mus musculus. Briefly: Toxicity in ip dosed Swiss albino mouse assessed as decrease in locomotor activity after 30 mins by actophotometer. The data set is classed as organism-based. Conditions: in vivo, 0.5 h. An outline of the steps:
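Actophotometer test in six mice per group, dosed 10 or 30 mg/kg i.p.; vehicle control 0.2% Tween 80 (0.3 ml/kg); diazepam 5 mg/kg as standard. Scored 30 min after dosing: beam interruptions counted over 10 min after 1 min acclimatization, before versus after treatment. Mean ± SEM.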

For data set [6], the system named is Mus musculus. The data set is described as follows: Toxicity in ip dosed Swiss albino mouse assessed as assessed as decrease in fall of time after 30 mins by rotarod test. As to conditions: in vivo, 0.5 h. The data set is classed as organism-based. A general note: In the rotarod test animals must keep their balance on a rotating rod.

With `Cc1csc(NC(=O)c2ccccc2)c1C(=O)NN1C2=Nc3ccccc3NC(c3ccccc3O)C2SC1/C=C/c1ccccc1` (stereo not drawn), the Activity was 13.228 s in the data set on Mus musculus [1]; 14.263 s in the data set with Mus musculus [2]; 85.5 s in the data set on Mus musculus [3]; 87.667 s in the data set on Mus musculus [4]; “Non-toxic” in the data set with Mus musculus [5]; “Non-toxic” in the data set on Mus musculus [6].

On to `Cc1csc(NC(=O)c2ccccc2)c1C(=O)NN1C2=Nc3ccccc3NC(c3cccc([N+](=O)[O-])c3)C2SC1/C=C/c1ccccc1` (stereo not drawn), for which the Activity in the data set on Mus musculus [1] is 15.328 s; in the data set with Mus musculus [2], 14.907 s; in the data set on Mus musculus [3], 71.33 s; in the data set with Mus musculus [4] it was 78.833 s; in the data set on Mus musculus [5], “Non-toxic”; in the data set on Mus musculus [6], “Non-toxic”.

Take `Cc1csc(NC(=O)c2ccccc2)c1C(=O)NN1C2=Nc3ccccc3NC(c3ccccc3Cl)C2SC1/C=C/c1ccccc1` (stereo not drawn): the Activity in the data set on Mus musculus [1] is given as 14.54 s; in the data set with Mus musculus [2], 13.632 s; with Mus musculus [3], 81.833 s; with Mus musculus [4], 83.33 s; with Mus musculus [5] it was “Non-toxic”; with Mus musculus [6] it was “Non-toxic”.

Consider `Cc1csc(NC(=O)c2ccccc2)c1C(=O)NN1C2=Nc3ccccc3NC(c3ccc(N(C)C)cc3)C2SC1/C=C/c1ccccc1` (stereo not drawn), for which the Activity in the data set with Mus musculus [1] is given as 13.355 s; with Mus musculus [2], 13 s; in the data set on Mus musculus [3], 92.33 s; with Mus musculus [4] it was 95.33 s; in the data set on Mus musculus [5], “Non-toxic”; in the data set with Mus musculus [6], “Non-toxic”.

Consider `COc1ccc(C2Nc3ccccc3N=C3C2SC(/C=C/c2ccccc2)N3NC(=O)c2c(C)csc2NC(=O)c2ccccc2)cc1` (stereo not drawn), for which the Activity with Mus musculus [1] is listed as 15.328 s; in the data set with Mus musculus [2], 14.907 s; in the data set on Mus musculus [3] it was 101.83 s; with Mus musculus [4], 108.5 s; with Mus musculus [5], “Non-toxic”; in the data set on Mus musculus [6], “Non-toxic”.

Consider `Cc1csc(NC(=O)c2ccccc2)c1C(=O)NN1C2=Nc3ccccc3NC(c3ccc(F)cc3)C2SC1/C=C/c1ccccc1` (stereo not drawn), for which the Activity was 16.442 s in the data set on Mus musculus [1]; 15.408 s with Mus musculus [2]; 69.833 s with Mus musculus [3]; 74 s with Mus musculus [4]; “Non-toxic” in the data set on Mus musculus [5]; “Non-toxic” with Mus musculus [6].

With `CN1C(=O)CN=C(c2ccccc2)c2cc(Cl)ccc21` [DIAZEPAM], the Activity entry in the data set with Mus musculus [5] and with Mus musculus [6] was “Non-toxic” in each case.
